In one assay the test system is PANC-1. As to the kind of experiment: Cytotoxicity against human PANC1 cells after 72 hrs by SRB assay. Type of assay: functional, cell-based. The note with it: PANC-1, 72 h. Put shortly: (§1)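 Cells seeded and left 24 h, then exposed to serial dilutions of compound (top concentration 100 μM). Incubation 72 h at 37 °C in humidified 5% CO2. Fixed with 10% trichloroacetic acid (4 °C, 1 h), water-washed, dried, stained 15 min with 0.4% SRB in 1% acetic acid. Unbound dye removed with 1% acetic acid, bound dye taken up in 10 mM Tris base, A510 read. Triplicate, IC50.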

A further assay relates to MDA-MB-231. As to the kind of experiment: Cytotoxicity against human MDA-MB-231 cells after 72 hrs by SRB assay. It counts as functional, cell-based. The note with it: MDA-MB-231, 72 h. Put shortly:
as §1

Our source for the IC50 values is ChEMBL document CHEMBL2406990, “Guanidine alkaloids from Plumbago zeylanica” (J Nat Prod, 2013).

Bounds are passed on as bounds.

Broadly, the IC50 is the concentration at which inhibition is half-maximal. For the compound `CC(C)=C[C@@H]1C[C@@H](C(=O)O)[C@@H]2CN(CC(O)CCO[C@H]3OC[C@@H](O)[C@H](O)[C@H]3O)C(=N)N12` (stereo partly drawn), the concentration for half-maximal inhibition (IC50) in the assay on PANC-1 and with MDA-MB-231 was over 10 µM throughout.
For the compound `CC1=C[C@@H](C[C@@H](C(=O)O)[C@@H]2CN(CC(O)CCO[C@H]3OC[C@@H](O)[C@H](O)[C@H]3O)C(=N)N2)OC1=O` (stereo partly drawn), the IC50 in the assay with PANC-1 and in the assay with MDA-MB-231 was over 10 µM each time.
Turning to `CC(C)(O)CCC[C@@H](C(=O)O)[C@@H]1CNC(=N)N1`, the IC50 in the assay with PANC-1 and in the assay on MDA-MB-231 was over 10 µM in each case.
On to `CC(C)=CCC[C@@H](C(=O)O)[C@@H]1CNC(=N)N1`, for which the IC50 with PANC-1 and in the assay on MDA-MB-231 was over 10 µM in each case.
Regarding `C/C(=C\CC[C@@H](C(=O)O)[C@@H]1CNC(=N)N1)CO`, the IC50 with PANC-1 and with MDA-MB-231 was over 10 µM in each case.
For the compound `CC(C)=C[C@@H]1C[C@@H](C(=O)O)[C@@H]2CNC(=N)N12`, the IC50 in the assay with PANC-1 and with MDA-MB-231 was over 10 µM in each case.
With `CC1=C[C@@H](C[C@@H](C(=O)O)[C@@H]2CNC(=N)N2)OC1=O`, the IC50 in the assay with PANC-1 and in the assay with MDA-MB-231 was over 10 µM throughout.
Regarding `CC(C)=CCC[C@@H](C(=O)O)[C@@H]1CN(CC(O)CCO)C(=N)N1` (stereo partly drawn), the IC50 with PANC-1 and in the assay on MDA-MB-231 was over 10 µM each time.
For the compound `C/C(=C\CC[C@@H](C(=O)O)[C@@H]1CN(CC(O)CCO)C(=N)N1)CO` (stereo partly drawn), the IC50 with PANC-1 and in the assay with MDA-MB-231 was over 10 µM each time.
As to `CC(C)=C[C@@H]1C[C@@H](C(=O)O)[C@@H]2CN(CC(O)CCO)C(=N)N12` (stereo partly drawn), the IC50 in the assay on PANC-1 and in the assay on MDA-MB-231 was over 10 µM throughout.
Consider `CC1=C[C@@H](C[C@@H](C(=O)O)[C@@H]2CN(CC(O)CCO)C(=N)N2)OC1=O` (stereo partly drawn), for which the IC50 in the assay with PANC-1 and with MDA-MB-231 was over 10 µM in each case.
With `CC(C)=CCC[C@@H](C(=O)O)[C@@H]1CN(CC(O)CCO[C@H]2OC[C@@H](O)[C@H](O)[C@H]2O)C(=N)N1` (stereo partly drawn), the IC50 with PANC-1 and in the assay on MDA-MB-231 was over 10 µM each time.
In the case of `C/C(=C\CC[C@@H](C(=O)O)[C@@H]1CN(CC(O)CCO[C@H]2OC[C@@H](O)[C@H](O)[C@H]2O)C(=N)N1)CO` (stereo partly drawn), the IC50 with PANC-1 and in the assay on MDA-MB-231 was over 10 µM throughout.
Regarding `CC(=O)O[C@H]1C(=O)[C@@]2(C)[C@H]([C@H](OC(=O)c3ccccc3)[C@]3(O)C[C@H](OC(=O)[C@H](O)[C@@H](NC(=O)c4ccccc4)c4ccccc4)C(C)=C1C3(C)C)[C@]1(OC(C)=O)CO[C@@H]1C[C@@H]2O` [PACLITAXEL], the IC50 in the assay with PANC-1 and in the assay on MDA-MB-231 was under 1 µM each time.
